Experimental data: ChEMBL document CHEMBL3108770, “Discovery and biological evaluation of novel 1,4-benzoquinone and related resorcinol derivatives that inhibit 5-lipoxygenase” (Eur J Med Chem, 2013)

Assays:
[1] = molecular target: T1, Polyunsaturated fatty acid lipoxygenase ALOX15 (Homo sapiens, UniProt P16050); experiment: Inhibition of 15-LO in human PMNL using arachidonic acid as substrate preincubated for 15 mins
T1 sequence (P16050 whole entry): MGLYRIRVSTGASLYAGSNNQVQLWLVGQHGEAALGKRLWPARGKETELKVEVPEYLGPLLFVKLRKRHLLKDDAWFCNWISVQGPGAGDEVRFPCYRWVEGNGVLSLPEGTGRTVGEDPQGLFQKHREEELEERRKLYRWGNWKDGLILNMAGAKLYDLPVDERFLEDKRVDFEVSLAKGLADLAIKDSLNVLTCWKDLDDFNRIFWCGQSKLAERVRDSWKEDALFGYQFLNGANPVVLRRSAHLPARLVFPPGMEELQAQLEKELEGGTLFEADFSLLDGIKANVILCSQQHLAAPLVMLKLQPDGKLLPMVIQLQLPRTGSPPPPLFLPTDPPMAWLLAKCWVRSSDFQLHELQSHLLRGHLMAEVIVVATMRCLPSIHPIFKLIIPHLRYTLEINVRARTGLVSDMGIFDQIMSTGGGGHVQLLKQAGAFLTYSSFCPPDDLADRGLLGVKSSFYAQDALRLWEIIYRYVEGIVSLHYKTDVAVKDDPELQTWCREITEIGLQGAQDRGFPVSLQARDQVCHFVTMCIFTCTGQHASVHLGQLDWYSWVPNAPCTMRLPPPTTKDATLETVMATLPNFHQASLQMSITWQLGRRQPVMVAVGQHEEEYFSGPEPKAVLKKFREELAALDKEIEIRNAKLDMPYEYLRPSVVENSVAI
Method in brief: (§1)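 PMNL were isolated from buffy coats by dextran sedimentation, Nycoprep centrifugation and hypotonic lysis of erythrocytes, then resuspended in PBS pH 7.4 with 1 mg/mL glucose and 1 mM CaCl₂. Cells were pre-incubated with compound for 15 min at 37 °C, then stimulated with A23187 plus AA for 10 min at 37 °C. 15-LO comes from eosinophils and 12-LO from adhering platelets in the preparation. After methanol/HCl stop and PGB₁ addition, metabolites were extracted and quantified by HPLC. Mean ± S.E.M., n = 3–4.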

[2] = molecular target: T2, Polyunsaturated fatty acid lipoxygenase ALOX12 (Homo sapiens, UniProt P18054); experiment: Inhibition of 12-LO in human PMNL using arachidonic acid preincubated for 15 mins; method in brief: as §1
T2 sequence (P18054 whole entry): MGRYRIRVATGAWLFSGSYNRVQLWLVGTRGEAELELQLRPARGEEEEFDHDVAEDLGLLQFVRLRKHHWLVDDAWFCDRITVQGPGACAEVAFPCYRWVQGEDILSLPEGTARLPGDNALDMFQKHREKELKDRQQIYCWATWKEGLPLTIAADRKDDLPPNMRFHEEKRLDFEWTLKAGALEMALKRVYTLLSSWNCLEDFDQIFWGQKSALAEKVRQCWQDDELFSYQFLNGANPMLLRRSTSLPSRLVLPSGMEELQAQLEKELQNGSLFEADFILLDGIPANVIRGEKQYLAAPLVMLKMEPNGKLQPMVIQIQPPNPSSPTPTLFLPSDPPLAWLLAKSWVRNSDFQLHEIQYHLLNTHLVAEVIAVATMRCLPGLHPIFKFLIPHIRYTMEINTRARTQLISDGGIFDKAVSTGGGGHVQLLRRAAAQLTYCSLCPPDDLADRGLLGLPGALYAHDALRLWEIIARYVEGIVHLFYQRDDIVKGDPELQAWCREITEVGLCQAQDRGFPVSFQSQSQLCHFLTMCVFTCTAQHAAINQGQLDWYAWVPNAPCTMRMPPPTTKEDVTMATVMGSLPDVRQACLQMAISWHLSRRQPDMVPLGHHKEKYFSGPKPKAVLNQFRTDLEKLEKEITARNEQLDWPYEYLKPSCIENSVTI

[3] = molecular target: T3, Polyunsaturated fatty acid lipoxygenase ALOX15 (Homo sapiens) (UniProt P16050); experiment: Inhibition of 15-LO in human PMNL using arachidonic acid as substrate assessed as residual activity at 10 uM preincubated for 15 mins; method in brief: as §1
T3 sequence (whole entry): T1 sequence (P16050 whole entry)

[4] = molecular target: T4, Polyunsaturated fatty acid lipoxygenase ALOX12 (Homo sapiens) (UniProt P18054); experiment: Inhibition of 12-LO in human PMNL using arachidonic acid as substrate assessed as residual activity at 10 uM preincubated for 15 mins; method in brief: as §1
T4 sequence (whole entry): T2 sequence (P18054 whole entry)

[5] = molecular target: T5, Polyunsaturated fatty acid 5-lipoxygenase (Homo sapiens, UniProt P09917); experiment: Inhibition of 5-LO in human PMNL using arachidonic acid as substrate preincubated for 15 mins; method in brief: as §1
T5 sequence (P09917 whole entry): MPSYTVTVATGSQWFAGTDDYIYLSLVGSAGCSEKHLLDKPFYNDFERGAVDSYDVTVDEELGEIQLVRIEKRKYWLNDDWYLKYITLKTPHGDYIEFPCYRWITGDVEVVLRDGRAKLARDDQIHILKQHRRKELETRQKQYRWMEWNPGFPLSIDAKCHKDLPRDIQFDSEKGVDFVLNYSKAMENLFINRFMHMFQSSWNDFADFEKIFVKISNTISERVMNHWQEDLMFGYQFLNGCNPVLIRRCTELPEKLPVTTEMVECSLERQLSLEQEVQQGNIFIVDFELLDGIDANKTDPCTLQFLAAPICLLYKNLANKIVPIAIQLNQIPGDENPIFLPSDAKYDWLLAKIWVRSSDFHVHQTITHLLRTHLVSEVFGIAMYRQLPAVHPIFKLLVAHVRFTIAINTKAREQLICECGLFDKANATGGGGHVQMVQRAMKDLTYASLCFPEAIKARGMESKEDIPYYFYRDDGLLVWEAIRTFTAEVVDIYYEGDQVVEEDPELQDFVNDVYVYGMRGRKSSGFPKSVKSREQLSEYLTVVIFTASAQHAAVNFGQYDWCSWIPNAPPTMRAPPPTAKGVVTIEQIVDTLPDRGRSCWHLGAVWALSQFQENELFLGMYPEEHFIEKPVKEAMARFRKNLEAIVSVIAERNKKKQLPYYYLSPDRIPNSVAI

[6] = molecular target: T6, Polyunsaturated fatty acid 5-lipoxygenase (Homo sapiens) (UniProt P09917); experiment: Inhibition of 5-LO in human PMNL using arachidonic acid as substrate assessed as residual activity at 10 uM preincubated for 15 mins; method in brief: as §1
T6 sequence (whole entry): T5 sequence (P09917 whole entry)

[7] = molecular target: T5, Polyunsaturated fatty acid 5-lipoxygenase; experiment: Inhibition of human recombinant 5-LO expressed in Escherichia coli BL21 using arachidonic acid as substrate after 10 mins
Method in brief: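 Purified 5-LO was diluted in PBS/EDTA and pre-incubated with compound for 5–10 min at 4 °C, then pre-warmed for 30 s at 37 °C. The reaction was started with 2 mM CaCl₂ plus AA, run 10 min at 37 °C and stopped with ice-cold methanol. Products were analysed by HPLC.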

[8] = molecular target: T6, Polyunsaturated fatty acid 5-lipoxygenase (Homo sapiens); experiment: Inhibition of human recombinant 5-LO expressed in Escherichia coli BL21 using arachidonic acid as substrate assessed as residual activity at 10 uM after 10 mins
[9] = molecular target: T5, Polyunsaturated fatty acid 5-lipoxygenase; experiment: Competitive inhibition of human recombinant 5-LO expressed in Escherichia coli BL21 using 5 uM of arachidonic acid as substrate preincubated for 15 mins measured after 10 mins
Method in brief: (§2)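 Purified 5-LO was pre-incubated with inhibitor or vehicle (0.1% DMSO) for 15 min at 4 °C, then warmed for 30 s at 37 °C. The reaction was started with 2 mM CaCl₂ plus AA at 2.5, 5, 10, 20 or 40 µM and run 10 min at 37 °C. Products were analysed by HPLC. Results are % of uninhibited control, mean ± S.E.M., n = 3.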

[10] = molecular target: T5, Polyunsaturated fatty acid 5-lipoxygenase; experiment: Competitive inhibition of human recombinant 5-LO expressed in Escherichia coli BL21 using 40 uM of arachidonic acid as substrate preincubated for 15 mins measured after 10 mins; method in brief: as §2

SMILES | IC50 [1] | IC50 [2] | Activity [3] | Activity [4] | IC50 [5] | Activity [6] | IC50 [7] | Activity [8] | IC50 [9] | IC50 [10]
Oc1ccc(Cc2ccc3ccccc3c2)c(O)c1 | > 10 µM | > 10 µM | 191% | 79.2% | 2.3 µM | 8.9% | 7.4 µM | 37.2% |  | 
Oc1ccc(-c2ccccc2)c(O)c1 | > 10 µM | > 10 µM | 106% | 72.3% | 4.2 µM | 22.7% | 2.8 µM | 9.4% |  | 
Oc1ccc(-c2cccc3c2Sc2ccccc2S3)c(O)c1 | > 10 µM | > 10 µM | 58.3% | 91.4% | 2.1 µM | 10.5% | 3.2 µM | 15.4% |  | 
COC1=CC(=O)C(O)=C(Cc2ccc3ccccc3c2)C1=O |  |  | 89.5% | 76.4% | > 10 µM | 56.1% | > 10 µM | 92.3% |  | 
CCCCCCC1=CC(=O)C(O)=CC1=O | > 10 µM | > 10 µM | 185% | 89.8% | 3 µM | 15.9% | 1.4 µM | 14.2% |  | 
O=C1C=C(c2cccc3c2oc2ccccc23)C(=O)C=C1O |  |  | 79.8% | 46.2% | > 10 µM | 74.1% | 0.8 µM | 30.8% |  | 
O=C1C=C(O)C(=O)C(CC2CCCCC2)=C1O |  |  | 87.3% | 85.2% | > 10 µM | 90.4% | > 10 µM | 95.2% |  | 
O=[N+]([O-])c1cccc(-c2ccc(O)cc2O)c1 |  |  | 108% | 90.1% | > 10 µM | 64.1% | > 10 µM | 84.3% |  | 
O=C1C=C(Cc2ccc3ccccc3c2)C(=O)C=C1O | > 10 µM | > 10 µM | 147% | 71.9% | 2.3 µM | 5.3% | 0.78 µM | 8.7% | 0.97 µM | 0.31 µM
Oc1ccc(-c2cccc3c2oc2ccccc23)c(O)c1 |  |  | 182% | 93.3% | > 10 µM | 84.1% | 6.3 µM | 30.7% |  | 
O=C(Cc1ccc2ccccc2c1)c1ccc(O)cc1O | > 10 µM | > 10 µM | 108% | 96% | 6.8 µM | 42.4% | > 10 µM | 57.4% |  | 
O=C1C=C(Cc2ccccc2)C(=O)C=C1O |  |  | 132% | 95.4% | > 10 µM | 93.3% | > 10 µM | 74.3% |  | 
COC1=CC(=O)C(O)=C(Cc2ccccc2)C1=O |  |  | 96.4% | 84% | > 10 µM | 103% | > 10 µM | 110% |  | 
O=C1C=C(c2cccc([N+](=O)[O-])c2)C(=O)C=C1O |  |  | 116% | 60.9% | > 10 µM | 61.3% | 4.6 µM | 8% |  | 
COC1=CC(=O)C(Oc2ccc3ccccc3c2)=CC1=O |  |  | 47.9% | 73.1% | 6.7 µM | 21.2% | 0.28 µM | 7.1% |  | 
Oc1ccc(Cc2ccccc2)c(O)c1 |  |  | 116% | 77% | > 10 µM | 60% | 9.4 µM | 47.6% |  | 
CCCCCCc1ccc(O)cc1O [HEXYLRESORCINOL] | > 10 µM | > 10 µM | 110% | 69.3% | 2.8 µM | 18.6% | 4.6 µM | 25.6% |  | 
O=C1C=C(O)C(=O)C(CC2CCC3CCCCC3C2)=C1O (stereo not drawn) | > 10 µM | > 10 µM | 87.9% | 60.9% | 0.58 µM | 5.4% | 11 µM | 51% |  | 
O=C1C=C(Cc2ccc3cc(C(=O)O)ccc3c2)C(=O)C=C1O |  |  | 80.9% | 81.1% | > 10 µM | 74% | 9 µM | 45.2% |  | 
Oc1ccc(-c2csc3ccccc23)c(O)c1 |  |  | 115% | 115% | > 10 µM | 92.8% | > 10 µM | 100% |  | 
